Active and inactive are the calls of the source. No cut-off for these calls is given here.
Assays:
Mus musculus [1] = test: Induction of interferon level >= 32 units/mL in ip dosed CD-1 mouse serum after 18 to 20 hrs by vesicular stomatitis virus plaque reduction assay; format: functional; conditions: CD-1, Serum, read-out: MED
Method in brief: (§1)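 Female CD-1 mice (15 g; at least three per dose) received compound dissolved or suspended in sterile distilled water, orally or ip. They were bled 18–20 hr later and sera pooled. Interferon was titrated by plaque reduction in mouse L cells challenged with vesicular stomatitis virus, with an NIAID reference mouse interferon standard. MED was the lowest dose giving ≥32 units/ml. Top doses were 400 mg/kg po and 300 mg/kg ip.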

Mus musculus [2] = test: Induction of interferon level >= 32 units/mL in po dosed CD-1 mouse serum after 18 to 20 hrs by vesicular stomatitis virus plaque reduction assay; format: functional; conditions: CD-1, Serum, read-out: MED; method in brief: as §1
Mus musculus [3] = test: Induction of interferon level in CD-1 mouse serum at 100 mg/kg, ip after 18 to 20 hrs by vesicular stomatitis virus plaque reduction assay; format: functional, organism-based; parameters: dose 100 mg/kg
Method in brief: (§2)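 Dosing was oral or ip in 15-g female CD-1 mice, at least three per dose level, with compound in sterile distilled water as a solution or suspension. Pooled sera were collected 18–20 hr after dosing. Interferon units/ml were quantified by a plaque reduction assay on mouse L cells with vesicular stomatitis virus challenge, run against an NIAID reference mouse interferon standard.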

Mus musculus [4] = test: Induction of interferon level in CD-1 mouse serum at 400 mg/kg, po after 18 to 20 hrs by vesicular stomatitis virus plaque reduction assay; format: functional, organism-based; parameters: dose 400 mg/kg; method in brief: as §2
Mus musculus [5] = test: Toxicity in CD-1 mouse at 300 mg/kg, ip; format: organism-based; parameters: dose 300 mg/kg, route intraperitoneal; conditions: in vivo

**Q.** For COc1cccc2nc3c(c(C)nn3C)c(NCCCN(C)C)c12.Cl, which minimal effective dose (Mus musculus [1]) is on record?
**A.** Its minimal effective dose is 100 mg/kg.

**Q.** And the minimal effective dose (Mus musculus [2])?
**A.** The minimal effective dose was 100 mg/kg.

**Q.** Which Activity (Mus musculus [3]) does the source give for Cc1nn(C)c2nc3c(c(NCCCN(C)C)c12)CCCC3 here?
**A.** Its Activity is “inactive”.

**Q.** What about the Activity (Mus musculus [4]) of the same compound?
**A.** Its Activity is “inactive”.

**Q.** Which results are given for Cc1nn(CCCN(C)C)c2nc3ccccc3cc12.Cl?
**A.** Activity (Mus musculus [3]): inactive; Activity (Mus musculus [5]): Toxic

**Q.** With Cc1nn(C)c2nc3ccccc3c(NCc3cccnc3)c12.Cl as the compound, how does the Activity (Mus musculus [3]) read?
**A.** The Activity was “inactive”.

**Q.** And the Activity (Mus musculus [5])?
**A.** Its Activity is “Toxic”.

**Q.** How did the minimal effective dose (Mus musculus [1]) turn out when Cc1nn(C)c2nc3ccccc3c(NCCCN)c12.Cl was run?
**A.** Its minimal effective dose is at least 300 mg/kg.

**Q.** Which Activity (Mus musculus [3]) does the source give for Cc1nn(C)c2nc3ccccc3c(NCCC3CCCN3C)c12.Cl (configuration not stated) here?
**A.** The Activity was “inactive”.

**Q.** What about the Activity (Mus musculus [5]) of the same compound?
**A.** The Activity was “Toxic”.

**Q.** How did the Activity (Mus musculus [4]) turn out when CC(=O)Nc1ccc2c(NCCCN(C)C)c3c(C)nn(C)c3nc2c1 was run?
**A.** The Activity was “inactive”.

**Q.** How did the Activity (Mus musculus [4]) turn out when Cc1nn(C)c2nc3ccccc3c(NCCC[S+](C)[O-])c12 (configuration not stated) was run?
**A.** The Activity was “inactive”.

**Q.** How did the minimal effective dose (Mus musculus [1]) turn out when Cc1nn(C)c2nc3ccccc3c(NCCCCNc3c4ccccc4nc4c3c(C)nn4C)c12 was run?
**A.** Its minimal effective dose is at least 300 mg/kg.

**Q.** With Cc1nn(C)c2nc3ccccc3c(NCCCN3CCOCC3)c12.Cl as the compound, how does the minimal effective dose (Mus musculus [1]) read?
**A.** Its minimal effective dose is 300 mg/kg.

**Q.** And the Activity (Mus musculus [4])?
**A.** The Activity was “inactive”.

**Q.** How did the Activity (Mus musculus [4]) turn out when Cc1cccc2c(NCCCN(C)C)c3ccccc3nc12 was run?
**A.** The Activity was “inactive”.

**Q.** Which Activity (Mus musculus [4]) does the source give for Cc1nn(C)c2nc3ccccc3cc12 here?
**A.** The Activity was “inactive”.

**Q.** Cc1nn(C)c2nc3ccccc3c(NCCCNC(C)C)c12.Cl was tested. Which minimal effective dose (Mus musculus [1]) did it give?
**A.** The minimal effective dose was at least 300 mg/kg.

**Q.** CCC1CCC(C)N(CCCNc2c3ccccc3nc3c2c(C)nn3C)C1.Cl (configuration not stated) was tested. Which Activity (Mus musculus [3]) did it give?
**A.** The Activity was “inactive”.

**Q.** And the Activity (Mus musculus [5])?
**A.** The Activity was “Toxic”.

**Q.** For Cc1nn(C)c2nc3ccccc3c(NCCCCl)c12, which Activity (Mus musculus [4]) is on record?
**A.** Its Activity is “inactive”.

**Q.** How did the Activity (Mus musculus [4]) turn out when CSCCCNc1c2ccccc2nc2c1c(C)nn2C was run?
**A.** The Activity was “inactive”.

**Q.** CCNc1ccc2nc3c(c(C)nn3C)c(NCCCN(C)C)c2c1.Cl was tested. Which minimal effective dose (Mus musculus [1]) did it give?
**A.** The minimal effective dose was 25 mg/kg.

**Q.** And the minimal effective dose (Mus musculus [2])?
**A.** The minimal effective dose was 50 mg/kg.

**Q.** Which results are given for Cc1ccc2c(NCCCN(C)C)c3c(C)nn(C)c3nc2c1C.Cl?
**A.** minimal effective dose (Mus musculus [1]): 200 mg/kg; minimal effective dose (Mus musculus [2]): 200 mg/kg

**Q.** For CCc1ccc2nc3c(c(C)nn3C)c(NCCCN(C)C)c2c1.Cl, which Activity (Mus musculus [3]) is on record?
**A.** The Activity was “inactive”.

**Q.** What about the Activity (Mus musculus [5]) of the same compound?
**A.** The Activity was “Toxic”.

**Q.** And the minimal effective dose (Mus musculus [2])?
**A.** Its minimal effective dose is 200 mg/kg.

**Q.** With Cc1nsc2nc3ccccc3c(NCCCN(C)C)c12 as the compound, how does the Activity (Mus musculus [4]) read?
**A.** The Activity was “inactive”.

**Q.** For Cc1nn(C)c2nc3ccccc3c(NCCCNC(C)(C)C)c12.Cl, which minimal effective dose (Mus musculus [1]) is on record?
**A.** The minimal effective dose was at least 300 mg/kg.

**Q.** How did the minimal effective dose (Mus musculus [1]) turn out when CN(C)CCCNc1c2ccccc2nc2ccccc12.Cl was run?
**A.** The minimal effective dose was at least 300 mg/kg.

**Q.** What about the Activity (Mus musculus [4]) of the same compound?
**A.** Its Activity is “inactive”.

**Q.** Which Activity (Mus musculus [4]) does the source give for Cc1nn(C)c2nc3ccccc3c(SCc3ccccc3)c12 here?
**A.** The Activity was “inactive”.

**Q.** How did the minimal effective dose (Mus musculus [1]) turn out when CCN1CCCC(Nc2c3ccccc3nc3c2c(C)nn3C)C1.Cl (configuration not stated) was run?
**A.** Its minimal effective dose is at least 300 mg/kg.

**Q.** What does the source list for Cc1cccc2c(NCCCN(C)C)c3c(C)nn(C)c3nc12.Cl?
**A.** Activity (Mus musculus [3]): inactive; Activity (Mus musculus [5]): Toxic

**Q.** For Cc1nn(C)c2nc3cccc(NCCCN(C)C)c3cc12, which Activity (Mus musculus [4]) is on record?
**A.** The Activity was “inactive”.

**Q.** Which minimal effective dose (Mus musculus [1]) does the source give for Cc1nn(C)c2nc3cc(CO)ccc3c(NCCCN(C)C)c12.Cl here?
**A.** Its minimal effective dose is 100 mg/kg.

**Q.** What about the minimal effective dose (Mus musculus [2]) of the same compound?
**A.** Its minimal effective dose is 200 mg/kg.

**Q.** Which Activity (Mus musculus [3]) does the source give for Cc1nn(CCCN(C)C)c2nc3ccccc3c(NCCCN(C)C)c12.Cl here?
**A.** The Activity was “inactive”.

**Q.** And the Activity (Mus musculus [5])?
**A.** The Activity was “Toxic”.

**Q.** And the Activity (Mus musculus [4])?
**A.** The Activity was “inactive”.

**Q.** With Cc1nn(C)c2nc3ccccc3c(NCCCO)c12 as the compound, how does the Activity (Mus musculus [4]) read?
**A.** Its Activity is “inactive”.

**Q.** With CCc1n[nH]c2nc3ccccc3c(NCCCN(C)C)c12.Cl as the compound, how does the Activity (Mus musculus [3]) read?
**A.** The Activity was “inactive”.

**Q.** What about the Activity (Mus musculus [5]) of the same compound?
**A.** Its Activity is “Toxic”.

**Q.** For Cc1nn(C)c2nc3ccccc3c(NCCCN3CCCC3=O)c12.Cl, which Activity (Mus musculus [3]) is on record?
**A.** The Activity was “inactive”.

**Q.** And the Activity (Mus musculus [5])?
**A.** Its Activity is “Toxic”.

**Q.** Which Activity (Mus musculus [4]) does the source give for Cc1nn(C)c2nc3ccccc3c(Cl)c12 here?
**A.** Its Activity is “inactive”.

**Q.** For Cc1nn(C)c2nc3cc4ccccc4cc3c(NCCCN(C)C)c12.Cl, which minimal effective dose (Mus musculus [1]) is on record?
**A.** Its minimal effective dose is 100 mg/kg.

**Q.** With Cc1nn(C)c2nc3ncccc3c(NCCCN(C)C)c12.Cl as the compound, how does the minimal effective dose (Mus musculus [1]) read?
**A.** The minimal effective dose was at least 300 mg/kg.

**Q.** What does the source list for COc1cc(OC)c2c(NCCCN(C)C)c3c(C)nn(C)c3nc2c1.Cl?
**A.** minimal effective dose (Mus musculus [1]): 25 mg/kg; minimal effective dose (Mus musculus [2]): 25 mg/kg

**Q.** Cc1nn(C)c2nc3ccccc3c(NCCCN(C)CCCN(C)C)c12.Cl was tested. Which minimal effective dose (Mus musculus [1]) did it give?
**A.** The minimal effective dose was over 300 mg/kg.

**Q.** For Cc1nn(CC(F)(F)F)c2nc3ccccc3c(NCCCN(C)C)c12.Cl, which Activity (Mus musculus [3]) is on record?
**A.** The Activity was “inactive”.

**Q.** What about the Activity (Mus musculus [5]) of the same compound?
**A.** Its Activity is “Toxic”.

**Q.** With CCN(CC)CCCC(C)Nc1c2ccccc2nc2c1c(C)nn2C (configuration not stated) as the compound, how does the Activity (Mus musculus [4]) read?
**A.** Its Activity is “inactive”.

**Q.** With CNc1c2ccccc2nc2c1c(C)nn2C as the compound, how does the Activity (Mus musculus [4]) read?
**A.** The Activity was “inactive”.

**Q.** With Cc1nn(C)c2nc3ccccc3c(NCCCCCN(C)C)c12.Cl as the compound, how does the minimal effective dose (Mus musculus [1]) read?
**A.** The minimal effective dose was 150 mg/kg.

**Q.** And the minimal effective dose (Mus musculus [2])?
**A.** The minimal effective dose was 200 mg/kg.

**Q.** With Cc1nn(C)c2nc3c(cc12)CCCC3 as the compound, how does the Activity (Mus musculus [4]) read?
**A.** The Activity was “inactive”.

— ChEMBL document CHEMBL3272265, “Interferon inducing activities of derivatives of 1,3-dimethyl-4-(3-dimethylaminopropylamino)-1H-pyrazolo(3,4-b)quinoline and related compounds” (J Med Chem, 1976)
